The text below walks through data of ChEMBL document CHEMBL4229344 (Eur J Med Chem, 2018).

Activity calls are given as the source filed them. The rule behind the calls is not given here.

Assay [1] deals with Phosphatidylinositol 4,5-bisphosphate 3-kinase catalytic subunit alpha isoform (Homo sapiens), P42336 [C420R]. Description: Binding affinity to human partial length PIK3CA C420R mutant (R108 to N1068 residues) expressed in mammalian expression system assessed as residual binding level at 1 uM by Kinomescan method relative to control. In outline: (§1)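 Kinome-wide single-concentration binding screen (KINOMEscan) at 1 μM against a panel of 468 purified kinases and mutants. Read-out is relative binding of each kinase compared with control. Selectivity across the panel was summarised as an S(10) score.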
Chain of Phosphatidylinositol 4,5-bisphosphate 3-kinase catalytic subunit alpha isoform (Homo sapiens), P42336 [C420R] (P42336 whole entry C420R, the tested form may be a part, canonical isoform): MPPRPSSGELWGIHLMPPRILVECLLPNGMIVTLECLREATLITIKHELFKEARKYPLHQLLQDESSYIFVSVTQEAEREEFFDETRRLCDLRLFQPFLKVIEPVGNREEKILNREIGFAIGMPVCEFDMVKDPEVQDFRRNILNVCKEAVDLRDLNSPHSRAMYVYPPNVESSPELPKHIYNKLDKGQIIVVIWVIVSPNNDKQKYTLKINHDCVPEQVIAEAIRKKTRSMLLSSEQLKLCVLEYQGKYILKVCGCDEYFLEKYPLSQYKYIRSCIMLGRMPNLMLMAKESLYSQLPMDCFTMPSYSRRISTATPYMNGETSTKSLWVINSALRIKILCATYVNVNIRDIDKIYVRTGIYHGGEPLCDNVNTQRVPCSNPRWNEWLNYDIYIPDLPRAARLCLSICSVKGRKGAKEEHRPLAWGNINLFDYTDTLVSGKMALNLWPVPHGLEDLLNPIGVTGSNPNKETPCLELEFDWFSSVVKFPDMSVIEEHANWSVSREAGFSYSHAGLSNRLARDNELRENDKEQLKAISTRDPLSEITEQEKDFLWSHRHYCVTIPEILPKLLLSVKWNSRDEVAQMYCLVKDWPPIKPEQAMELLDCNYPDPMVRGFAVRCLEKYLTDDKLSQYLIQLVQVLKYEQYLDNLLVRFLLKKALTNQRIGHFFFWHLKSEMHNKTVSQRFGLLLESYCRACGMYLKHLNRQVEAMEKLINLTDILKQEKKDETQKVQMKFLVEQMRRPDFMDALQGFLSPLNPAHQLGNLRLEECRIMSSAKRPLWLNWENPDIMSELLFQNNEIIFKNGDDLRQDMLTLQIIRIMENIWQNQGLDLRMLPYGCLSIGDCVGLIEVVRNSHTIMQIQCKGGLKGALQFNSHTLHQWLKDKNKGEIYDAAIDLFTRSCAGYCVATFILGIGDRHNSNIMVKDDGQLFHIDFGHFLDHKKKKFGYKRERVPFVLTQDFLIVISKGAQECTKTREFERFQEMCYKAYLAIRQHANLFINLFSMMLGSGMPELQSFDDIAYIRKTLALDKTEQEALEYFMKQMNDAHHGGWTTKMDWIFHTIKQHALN

Assay [2] deals with Mast/stem cell growth factor receptor Kit (Homo sapiens, UniProt P10721). Description: Binding affinity to wild-type human partial length KIT (I571 to D952 residues) expressed in bacterial expression system assessed as residual binding level at 1 uM by Kinomescan method relative to control.
In assay [3] the target is Serine/threonine-protein kinase tousled-like 1 (Homo sapiens) (UniProt Q9UKI8). The experiment in a line: Binding affinity to wild-type human partial length TLK1 (K447 to A754 residues) expressed in bacterial expression system assessed as residual binding level at 1 uM by Kinomescan method relative to control.
Assay [4] concerns the target RAC-gamma serine/threonine-protein kinase (Homo sapiens) (UniProt Q9Y243). Description: Binding affinity to wild-type human partial length AKT3 expressed in bacterial expression system assessed as residual binding level at 1 uM by Kinomescan method relative to control. The gist of the method: (§2)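 Kinome-wide competition binding screen against a panel of 468 purified kinases/mutants, with the test compound at a single concentration of 1 μM. Read-out is the relative binding activity of each kinase in the presence of compound.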

The test system of assay [5] is Receptor-type tyrosine-protein kinase FLT3 (Homo sapiens), P36888 [K663Q]. Description: Binding affinity to human partial length FLT3 K663Q mutant (V592 to Y969 residues) expressed in bacterial expression system assessed as residual binding level at 1 uM by Kinomescan method relative to control. The gist of the method:
as §1

Assay [6] concerns the target Calcium/calmodulin-dependent protein kinase type II subunit alpha (Homo sapiens) (UniProt Q9UQM7). The experiment in a line: Binding affinity to wild-type human partial length CAMK2A (M1 to K328 residues) expressed in bacterial expression system assessed as residual binding level at 1 uM by Kinomescan method relative to control. In outline: as §2
For assay [7], the target named is Tyrosine-protein kinase BTK (Homo sapiens) (UniProt Q06187). The experiment in a line: Binding affinity to wild-type human full length BTK (M1 to S659 residues) expressed in mammalian expression system assessed as residual binding level at 1 uM by Kinomescan method relative to control. In outline: (§3)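 Single-concentration (1 μM) competition-binding screen run by KINOMEscan against a panel of 468 purified kinases and mutants. The read-out is the relative binding activity of the test compound to each kinase.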
Chain of Tyrosine-protein kinase BTK (Homo sapiens) (Q06187 whole entry, the tested form may be a part): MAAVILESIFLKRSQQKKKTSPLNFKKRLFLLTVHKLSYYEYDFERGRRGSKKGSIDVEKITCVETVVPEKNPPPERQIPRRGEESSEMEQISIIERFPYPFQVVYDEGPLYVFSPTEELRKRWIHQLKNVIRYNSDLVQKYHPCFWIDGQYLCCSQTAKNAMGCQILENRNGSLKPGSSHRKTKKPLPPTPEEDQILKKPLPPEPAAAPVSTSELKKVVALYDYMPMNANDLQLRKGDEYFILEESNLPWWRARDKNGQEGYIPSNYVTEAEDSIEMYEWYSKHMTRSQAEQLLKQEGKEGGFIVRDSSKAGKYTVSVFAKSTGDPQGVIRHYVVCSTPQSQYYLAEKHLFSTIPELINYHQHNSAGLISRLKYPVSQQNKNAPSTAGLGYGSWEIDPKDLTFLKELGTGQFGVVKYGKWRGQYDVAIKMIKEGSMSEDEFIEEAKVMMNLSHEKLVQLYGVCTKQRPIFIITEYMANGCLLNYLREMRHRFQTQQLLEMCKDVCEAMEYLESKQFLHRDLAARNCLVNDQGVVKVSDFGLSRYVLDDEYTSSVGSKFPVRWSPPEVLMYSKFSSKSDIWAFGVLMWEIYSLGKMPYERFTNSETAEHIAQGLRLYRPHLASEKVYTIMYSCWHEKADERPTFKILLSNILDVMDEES

The target of assay [8] is Cyclin-dependent kinase 9 (Homo sapiens) (UniProt P50750). The experiment in a line: Binding affinity to wild-type human full length CDK9 (M1 to F372 residues) expressed in bacterial expression system assessed as residual binding level at 1 uM by Kinomescan method relative to control. In outline:
as §3

The target of assay [9] is Interleukin-1 receptor-associated kinase 3 (Homo sapiens) (UniProt Q9Y616). The experiment in a line: Binding affinity to wild-type human partial length IRAK3 (V147 to E596 residues) expressed in bacterial expression system assessed as residual binding level at 1 uM by Kinomescan method relative to control.
Assay [10] has as its target Ephrin type-B receptor 4 (Homo sapiens) (UniProt P54760). Description: Binding affinity to wild-type human partial length EPHB4 (H585 to G892 residues) expressed in bacterial expression system assessed as residual binding level at 1 uM by Kinomescan method relative to control.
The target of assay [11] is Phosphorylase b kinase gamma catalytic chain, skeletal muscle/heart isoform (Homo sapiens) (UniProt Q16816). The experiment in a line: Binding affinity to wild-type human full length PHKG1 (M1 to Y387 residues) expressed in bacterial expression system assessed as residual binding level at 1 uM by Kinomescan method relative to control. The gist of the method:
(§4)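 KINOMEscan competition binding against 468 purified kinases/mutants, test compound at 1 µM; residual binding relative to control.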

Assay [12] concerns the target G protein-coupled receptor kinase 4 (Homo sapiens) (UniProt P32298). Description: Binding affinity to wild-type human full length GRK4 (M1 to C578 residues) expressed in bacterial expression system assessed as residual binding level at 1 uM by Kinomescan method relative to control. The gist of the method: as §3
Assay [13] concerns the target Hepatocyte growth factor receptor (Homo sapiens) (UniProt P08581). The experiment in a line: Binding affinity to wild-type human partial length MET (D1010 to S1367 residues) expressed in bacterial expression system assessed as residual binding level at 1 uM by Kinomescan method relative to control.
Assay [14] addresses Mitogen-activated protein kinase kinase kinase 4 (Homo sapiens) (UniProt Q9Y6R4). The experiment in a line: Binding affinity to wild-type human partial length MAP3K4 (G1319 to E1608 residues) expressed in bacterial expression system assessed as residual binding level at 1 uM by Kinomescan method relative to control.
The target in assay [15] is Platelet-derived growth factor receptor alpha (Homo sapiens, UniProt P16234). Description: Inhibition of PDGFRalpha autophosphorylation at Y1018 residue in human EOL-1 cells up to 300 nM after 2 hrs by Western blot analysis. The class given is cell-based. Background: Immunoblotting shows a protein as a band on a membrane.
Assay [16] concerns the target Mitogen-activated protein kinase 12 (Homo sapiens) (UniProt P53778). The experiment in a line: Binding affinity to wild-type human full length p38-gamma (M1 to L367 residues) expressed in mammalian expression system assessed as residual binding level at 1 uM by Kinomescan method relative to control. In outline: as §4
Assay [17] addresses Homeodomain-interacting protein kinase 4 (Homo sapiens) (UniProt Q8NE63). The experiment in a line: Binding affinity to wild-type human partial length HIPK4 (M1 to V384 residues) expressed in bacterial expression system assessed as residual binding level at 1 uM by Kinomescan method relative to control. In outline:
as §2

For assay [18], the target named is Serine/threonine-protein kinase Nek5 (Homo sapiens) (UniProt Q6P3R8). Description: Binding affinity to wild-type human partial length NEK5 (M1 to M279 residues) expressed in bacterial expression system assessed as residual binding level at 1 uM by Kinomescan method relative to control.
In assay [19] the target is Epidermal growth factor receptor (Homo sapiens) (UniProt P00533). Description: Binding affinity to human partial length EGFR S752-I759del mutant expressed in bacterial expression system assessed as residual binding level at 1 uM by Kinomescan method relative to control. The gist of the method:
as §1

For assay [20], the target named is Mitogen-activated protein kinase 14 (Homo sapiens) (UniProt Q16539). Description: Binding affinity to wild-type human full length p38-alpha (M1 to S360 residues) expressed in bacterial expression system assessed as residual binding level at 1 uM by Kinomescan method relative to control. In outline:
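Single-concentration KINOMEscan (DiscoverX) binding screen at 1 μM against a panel of 468 purified kinases and mutants. The read-out is binding relative to control.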

Assay [21] addresses Protein kinase C eta type (Homo sapiens) (UniProt P24723). Description: Binding affinity to wild-type human partial length PRKCH (S324 to P683 residues) expressed in bacterial expression system assessed as residual binding level at 1 uM by Kinomescan method relative to control.
Assay [22] has as its target Serine/threonine-protein kinase NLK (Homo sapiens) (UniProt Q9UBE8). The experiment in a line: Binding affinity to wild-type human full length NLK (M13 to E527 residues) expressed in bacterial expression system assessed as residual binding level at 1 uM by Kinomescan method relative to control. The gist of the method: as §4

Chain of RAC-gamma serine/threonine-protein kinase (Homo sapiens) (Q9Y243 whole entry): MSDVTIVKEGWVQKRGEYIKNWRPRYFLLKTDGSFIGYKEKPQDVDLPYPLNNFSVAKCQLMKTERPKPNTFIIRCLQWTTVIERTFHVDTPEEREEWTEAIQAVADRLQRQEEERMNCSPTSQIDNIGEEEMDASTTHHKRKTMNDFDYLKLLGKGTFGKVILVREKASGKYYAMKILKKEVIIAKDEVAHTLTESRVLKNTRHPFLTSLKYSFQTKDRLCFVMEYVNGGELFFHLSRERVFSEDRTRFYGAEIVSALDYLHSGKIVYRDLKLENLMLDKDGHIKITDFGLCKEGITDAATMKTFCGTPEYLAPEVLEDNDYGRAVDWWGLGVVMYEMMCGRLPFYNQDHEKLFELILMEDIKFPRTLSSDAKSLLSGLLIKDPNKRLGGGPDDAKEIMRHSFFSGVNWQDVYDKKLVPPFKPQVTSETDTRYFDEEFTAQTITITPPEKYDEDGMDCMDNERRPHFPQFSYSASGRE
Chain of Hepatocyte growth factor receptor (Homo sapiens) (P08581 whole entry, the tested form may be a part): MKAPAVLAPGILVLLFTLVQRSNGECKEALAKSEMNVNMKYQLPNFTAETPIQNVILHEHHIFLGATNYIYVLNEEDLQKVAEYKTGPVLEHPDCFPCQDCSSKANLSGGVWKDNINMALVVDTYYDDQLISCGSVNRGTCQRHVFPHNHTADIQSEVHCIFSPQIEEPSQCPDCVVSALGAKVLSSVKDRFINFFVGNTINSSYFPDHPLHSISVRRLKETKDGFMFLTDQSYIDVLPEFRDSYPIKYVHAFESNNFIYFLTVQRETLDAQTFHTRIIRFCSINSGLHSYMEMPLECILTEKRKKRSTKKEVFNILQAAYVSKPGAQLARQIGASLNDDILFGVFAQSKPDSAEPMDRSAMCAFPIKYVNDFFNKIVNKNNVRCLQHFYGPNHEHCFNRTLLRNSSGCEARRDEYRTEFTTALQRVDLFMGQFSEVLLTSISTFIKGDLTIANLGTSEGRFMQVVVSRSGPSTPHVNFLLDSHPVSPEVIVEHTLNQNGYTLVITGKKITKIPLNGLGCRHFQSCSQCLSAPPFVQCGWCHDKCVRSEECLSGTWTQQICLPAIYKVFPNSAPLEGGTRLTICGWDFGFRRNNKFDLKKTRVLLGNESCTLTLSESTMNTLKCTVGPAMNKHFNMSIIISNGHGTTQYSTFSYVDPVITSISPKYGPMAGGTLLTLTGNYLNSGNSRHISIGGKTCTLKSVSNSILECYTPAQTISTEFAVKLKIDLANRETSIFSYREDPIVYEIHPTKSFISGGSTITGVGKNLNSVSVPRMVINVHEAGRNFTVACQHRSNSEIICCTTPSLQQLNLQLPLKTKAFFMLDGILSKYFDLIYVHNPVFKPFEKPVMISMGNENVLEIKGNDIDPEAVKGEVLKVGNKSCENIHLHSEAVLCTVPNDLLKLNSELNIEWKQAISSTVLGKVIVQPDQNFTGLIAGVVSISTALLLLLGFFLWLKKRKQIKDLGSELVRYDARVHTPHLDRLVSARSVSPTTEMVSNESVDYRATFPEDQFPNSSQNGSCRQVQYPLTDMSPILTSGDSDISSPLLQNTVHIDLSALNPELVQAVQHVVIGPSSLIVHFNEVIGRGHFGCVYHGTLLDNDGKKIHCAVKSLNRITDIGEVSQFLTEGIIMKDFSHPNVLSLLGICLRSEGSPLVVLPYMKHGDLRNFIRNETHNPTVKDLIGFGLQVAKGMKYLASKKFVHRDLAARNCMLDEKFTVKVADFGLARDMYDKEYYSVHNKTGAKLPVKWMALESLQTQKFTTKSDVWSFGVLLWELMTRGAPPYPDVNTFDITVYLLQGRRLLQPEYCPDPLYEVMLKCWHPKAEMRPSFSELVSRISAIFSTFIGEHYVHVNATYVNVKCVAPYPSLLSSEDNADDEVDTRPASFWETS
Chain of Cyclin-dependent kinase 9 (Homo sapiens) (P50750 whole entry, the tested form may be a part): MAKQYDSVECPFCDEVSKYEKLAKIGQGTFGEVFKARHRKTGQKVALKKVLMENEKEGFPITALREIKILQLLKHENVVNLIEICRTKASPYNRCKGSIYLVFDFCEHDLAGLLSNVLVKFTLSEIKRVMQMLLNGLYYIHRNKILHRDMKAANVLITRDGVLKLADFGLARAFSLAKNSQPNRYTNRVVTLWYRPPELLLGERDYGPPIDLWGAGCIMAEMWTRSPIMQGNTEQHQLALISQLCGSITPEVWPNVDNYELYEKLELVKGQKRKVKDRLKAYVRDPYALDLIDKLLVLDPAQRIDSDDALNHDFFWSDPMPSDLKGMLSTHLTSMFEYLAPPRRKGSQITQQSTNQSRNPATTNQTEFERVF
Chain of Protein kinase C eta type (Homo sapiens) (P24723 whole entry, the tested form may be a part): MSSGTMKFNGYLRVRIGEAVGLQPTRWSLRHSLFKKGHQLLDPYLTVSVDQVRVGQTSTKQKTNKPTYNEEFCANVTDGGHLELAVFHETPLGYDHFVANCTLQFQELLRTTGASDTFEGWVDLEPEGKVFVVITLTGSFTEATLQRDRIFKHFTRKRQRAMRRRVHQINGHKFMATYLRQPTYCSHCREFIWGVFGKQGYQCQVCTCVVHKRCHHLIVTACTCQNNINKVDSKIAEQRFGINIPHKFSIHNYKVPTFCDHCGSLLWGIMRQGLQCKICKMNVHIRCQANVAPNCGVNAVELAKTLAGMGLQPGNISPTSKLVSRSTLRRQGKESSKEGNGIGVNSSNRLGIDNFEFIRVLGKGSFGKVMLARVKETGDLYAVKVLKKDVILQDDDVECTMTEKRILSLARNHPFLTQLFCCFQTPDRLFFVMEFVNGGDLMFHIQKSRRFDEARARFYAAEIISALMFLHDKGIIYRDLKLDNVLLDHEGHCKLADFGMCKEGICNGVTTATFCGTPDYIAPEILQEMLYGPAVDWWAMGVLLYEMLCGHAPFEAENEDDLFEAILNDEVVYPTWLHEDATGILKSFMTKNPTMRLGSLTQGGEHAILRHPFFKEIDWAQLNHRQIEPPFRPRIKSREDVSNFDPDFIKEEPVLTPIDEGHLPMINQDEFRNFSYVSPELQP
Chain of Phosphorylase b kinase gamma catalytic chain, skeletal muscle/heart isoform (Homo sapiens) (Q16816 whole entry, looked up, the tested form may be a part, canonical isoform): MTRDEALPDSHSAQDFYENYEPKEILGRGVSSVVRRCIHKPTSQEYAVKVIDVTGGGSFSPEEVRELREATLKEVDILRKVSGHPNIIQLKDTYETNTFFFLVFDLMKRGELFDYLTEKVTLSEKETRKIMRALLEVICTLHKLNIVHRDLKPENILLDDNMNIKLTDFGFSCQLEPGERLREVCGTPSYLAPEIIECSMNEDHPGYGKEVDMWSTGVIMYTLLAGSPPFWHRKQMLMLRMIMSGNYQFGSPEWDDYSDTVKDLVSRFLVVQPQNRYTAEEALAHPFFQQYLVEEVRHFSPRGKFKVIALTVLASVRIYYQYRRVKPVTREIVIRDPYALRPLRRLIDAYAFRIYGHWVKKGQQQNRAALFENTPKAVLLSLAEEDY

`Cc1ccc(NC(=O)c2ccc(CN(CCN(C)C)C(=O)c3cccnc3)cc2)cc1Nc1nccc(-c2cccnc2)n1`: the Activity in assay [1] turned out to be 93%; in assay [2], 2.2%; in assay [3], 100%; in assay [4] it was 92%; in [5], 93%; in assay [6], 89%. The Activity in assay [7] came out at 100%; in assay [8], 100%; in assay [9], 100%; in assay [10] it was 90%; in assay [11], 94%; in assay [12], 88%. In addition, the Activity was determined as 90% in assay [13]; 90% in assay [14]; 69% in [16]; 74% in [17]; 99% in [18]; 90% in assay [19]. The Activity came to 99% in [20], 86% in assay [21] and 82% in assay [22]. Besides, the inhibition entry in [15] is “Active”.
